Experimental data reported in PMC6210075 (ACS Omega, 2018).

How the values were obtained:
Type in all cases: biochemical
[1] = target: T1, human FAAH (Homo sapiens, UniProt O00519); assay: Ki and kinact determination on FAAH
T1 sequence (O00519 1-579): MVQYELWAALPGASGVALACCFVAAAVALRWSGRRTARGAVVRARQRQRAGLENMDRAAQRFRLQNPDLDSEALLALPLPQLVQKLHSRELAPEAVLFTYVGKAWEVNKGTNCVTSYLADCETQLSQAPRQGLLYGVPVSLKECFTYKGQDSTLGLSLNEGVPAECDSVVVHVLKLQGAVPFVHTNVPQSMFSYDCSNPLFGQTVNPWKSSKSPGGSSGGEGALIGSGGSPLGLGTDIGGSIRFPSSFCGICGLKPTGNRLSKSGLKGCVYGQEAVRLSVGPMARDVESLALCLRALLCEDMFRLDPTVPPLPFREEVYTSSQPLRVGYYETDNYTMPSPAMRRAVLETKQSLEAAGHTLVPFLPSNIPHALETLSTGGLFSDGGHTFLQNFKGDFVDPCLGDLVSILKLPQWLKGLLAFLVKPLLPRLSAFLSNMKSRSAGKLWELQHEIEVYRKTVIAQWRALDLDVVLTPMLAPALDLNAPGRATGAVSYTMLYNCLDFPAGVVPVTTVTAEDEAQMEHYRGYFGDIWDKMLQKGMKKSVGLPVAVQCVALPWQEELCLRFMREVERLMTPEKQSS
In short: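 Crude baculovirus-expressed recombinant FAAH (High Five cell S9 fraction in 50 mM Tris/HCl pH 8.0, 1 mM CHAPS, 10% glycerol). OMP (100 μM final) was mixed with a range of test compound concentrations and held 5 min at 37 °C.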

[2] = target: T2, mouse sEH (Mus musculus, UniProt P34914); assay: sEH fluorescent inhibition assay, recombinant mouse sEH
T2 sequence (P34914 1-554): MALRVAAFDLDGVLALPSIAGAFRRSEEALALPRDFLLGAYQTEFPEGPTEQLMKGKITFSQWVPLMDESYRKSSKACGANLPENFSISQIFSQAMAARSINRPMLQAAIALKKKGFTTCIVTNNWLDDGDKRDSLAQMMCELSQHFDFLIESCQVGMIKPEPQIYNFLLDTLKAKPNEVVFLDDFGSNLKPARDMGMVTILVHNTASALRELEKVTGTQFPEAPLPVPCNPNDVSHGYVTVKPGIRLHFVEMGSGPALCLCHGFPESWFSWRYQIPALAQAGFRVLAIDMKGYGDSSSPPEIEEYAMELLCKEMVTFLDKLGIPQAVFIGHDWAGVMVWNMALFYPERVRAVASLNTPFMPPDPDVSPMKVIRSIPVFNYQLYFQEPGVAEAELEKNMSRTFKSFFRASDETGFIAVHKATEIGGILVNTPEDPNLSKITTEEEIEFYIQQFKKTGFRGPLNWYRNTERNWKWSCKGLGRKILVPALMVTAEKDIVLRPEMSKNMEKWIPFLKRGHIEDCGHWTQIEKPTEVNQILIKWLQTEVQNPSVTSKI

[3] = target: T3, rat FAAH (Rattus norvegicus, UniProt P97612); assay: FAAH fluorescent inhibition assay, rat brain microsomes
T3 sequence (P97612 1-579): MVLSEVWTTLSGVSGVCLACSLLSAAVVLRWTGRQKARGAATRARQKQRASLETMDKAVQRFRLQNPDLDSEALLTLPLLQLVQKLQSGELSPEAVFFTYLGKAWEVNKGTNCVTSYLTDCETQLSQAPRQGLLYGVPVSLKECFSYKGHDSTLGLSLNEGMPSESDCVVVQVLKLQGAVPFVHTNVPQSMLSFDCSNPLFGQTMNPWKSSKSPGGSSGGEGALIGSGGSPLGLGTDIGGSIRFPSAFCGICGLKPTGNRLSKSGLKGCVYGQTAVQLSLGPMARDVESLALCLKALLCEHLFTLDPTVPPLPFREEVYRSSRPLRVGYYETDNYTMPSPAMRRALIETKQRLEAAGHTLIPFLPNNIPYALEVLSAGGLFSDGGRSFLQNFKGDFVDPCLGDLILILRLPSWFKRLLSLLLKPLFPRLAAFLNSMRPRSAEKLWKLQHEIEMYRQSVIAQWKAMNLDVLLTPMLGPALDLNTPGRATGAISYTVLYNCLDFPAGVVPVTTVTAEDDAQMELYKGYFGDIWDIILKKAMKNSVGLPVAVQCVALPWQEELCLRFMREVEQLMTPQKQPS
In short: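 Rat brain microsomes: tissue homogenized in 20 mM phosphate (pH 7.4, 5 mM EDTA), spun at 9000g for 20 min, then 100 000g for 1 h, and stored at −80 °C. OMP (100 μM final) in 0.1 M sodium phosphate pH 8, 0.1 mg/mL BSA, 2% DMSO, 37 °C. Fluorescence (ex 303/em 394 nm) read every 30 s for 10 min. No-enzyme background subtracted. IC50 from linear regression of log[I] vs % remaining activity; triplicates.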

[4] = target: T1, human FAAH; assay: FAAH fluorescent inhibition assay
[5] = target: T4, human sEH (Homo sapiens, UniProt P34913); assay: sEH fluorescent inhibition assay
T4 sequence (P34913 1-555): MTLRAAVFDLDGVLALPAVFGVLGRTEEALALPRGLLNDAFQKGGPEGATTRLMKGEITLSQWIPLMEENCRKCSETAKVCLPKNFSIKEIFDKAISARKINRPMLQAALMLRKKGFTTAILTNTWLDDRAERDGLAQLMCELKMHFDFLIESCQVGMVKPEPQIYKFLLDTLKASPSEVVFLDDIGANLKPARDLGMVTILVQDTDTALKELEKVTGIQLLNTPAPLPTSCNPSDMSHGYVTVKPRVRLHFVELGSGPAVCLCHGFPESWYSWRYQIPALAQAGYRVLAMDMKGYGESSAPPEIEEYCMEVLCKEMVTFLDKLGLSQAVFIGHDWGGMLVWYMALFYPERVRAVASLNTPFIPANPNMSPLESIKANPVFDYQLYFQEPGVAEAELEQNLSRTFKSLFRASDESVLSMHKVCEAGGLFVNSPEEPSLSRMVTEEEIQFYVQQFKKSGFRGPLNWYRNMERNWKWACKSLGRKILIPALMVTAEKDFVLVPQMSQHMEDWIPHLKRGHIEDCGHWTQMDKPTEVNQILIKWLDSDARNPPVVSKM

[6] = FAAH IC50 (60 min pre-incubation), 60 min pre-incubation

Compound	Ki [1]	kinact [1]	kinact/KI [1]	IC50 [2]	IC50 ([3]; FAAH IC50 (5 min pre-incubation), 5 min pre-incubation)	IC50 [3, 6]	difference in potency on FAAH ([4]; compared to 11)	difference in potency on sEH ([5]; compared to 11)	IC50 [4]	IC50 [5]
O=C(Nc1ccc(C(F)(F)F)cc1F)N1CCC(Cc2cccc(Oc3ccc(C(F)(F)F)cn3)c2)CC1 [compound 18]	24 nM	0.000283 s⁻¹	700000 M⁻¹ s⁻¹	360 nM	> 10000 nM	1100 nM	< 3 fold	< 3 fold		
O=C(Nc1cccnc1)N1CCC(Cc2cccc(Oc3ccc(C(F)(F)F)cn3)c2)CC1 [PF-3845, reference compound]	3.5 nM			1200 nM		0.2 nM			0.65 nM	12000 nM
